Source: ChEMBL document CHEMBL1157441, “Fungicidal activity of truncated analogues of dihydrosphingosine” (2008)
Converted amounts (≈) assume the structure as drawn. The source made the active and inactive calls.

Columns and labels:
Nakaseomyces glabratus = test: Fungicidal activity against Candida glabrata BG2; assay type: functional
Procedure, shortened: (§1)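 Overnight cultures diluted 1/400 in PBS, exposed to compound or DMSO without ascorbic acid for 0 h and 5 h at 37°C. Survivors counted as CFU on YPD agar after 2 days at 30°C. MFC taken as lowest concentration giving under 1% survival relative to DMSO control.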

Candida albicans [1] = test: Fungicidal activity against Candida albicans CAI4 in presence of 10 mM ascorbic acid; assay type: functional
Procedure, shortened: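 Overnight C. albicans culture diluted 1/400 in PBS, exposed to compound or DMSO with 10 mM ascorbic acid for 0 h and 5 h at 37°C. CFU counted on YPD agar after 2 days at 30°C. MFC defined as minimal concentration leaving under 1% survival versus DMSO control.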

Candida albicans [2] = test: Induction of endogenous ROS accumulation in Candida albicans CAI4 after 3 hrs by 2',7'-dichlorofluorescein diacetate staining; assay type: functional, organism-based
Procedure, shortened: (§2)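 Log-phase cells suspended in PBS and pre-incubated with compounds for 3 h at 37°C. Cells then washed in PBS and incubated with 2',7'-dichlorofluorescein diacetate for 3 h at 37°C. Cellular fluorescence read by fluorescence spectrometer, ex 485 nm / em 525 nm. Tested over a range of concentrations up to 100 µg/ml.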

Candida albicans [3] = test: Fungicidal activity against Candida albicans CAI4; assay type: functional; procedure, shortened: as §1
Candida albicans [4] = test: Induction of endogenous ROS accumulation in Candida albicans CAI4 at 100 ug/ml after 3 hrs by 2',7'-dichlorofluorescein diacetate staining; assay type: functional, organism-based; procedure, shortened: as §2

Structure (SMILES)	MFC (Nakaseomyces glabratus) [µg/mL]	MFC (Candida albicans [1]) [µg/mL]	Activity (Candida albicans [2])	MFC (Candida albicans [3]) [µg/mL]	Activity (Candida albicans [4])
CCCCCCCCCCCCCC[C@@H](O)[C@@H](N)CO	0.5 (≈ 1.74 µM)	2	Active	0.5 (≈ 1.74 µM)	–
CC[C@@H](O)[C@@H](N)CO	> 100	–	–	> 100	inactive
CCCCCCCCCCCCCCC[C@@H](O)[C@@H](N)CO [DIHYDROSPINGOSINE]	1 (≈ 3.32 µM)	5	Active	5 (≈ 16.6 µM)	–
CCCCCCCCCCCC[C@@H](O)[C@@H](N)CO	0.5 (≈ 1.93 µM)	10	Active	0.5 (≈ 1.93 µM)	–
CCCCCCCCCCCCCC[C@@H](O)[C@@H](O)[C@@H](N)CO [PHYTOSPHINGOSINE]	1 (≈ 3.15 µM)	1	Active	1 (≈ 3.15 µM)	–
CCCCCC[C@@H](O)[C@@H](N)CO	> 100	–	–	> 100	inactive
CCCCCCCCC[C@@H](O)[C@@H](N)CO	10 (≈ 46 µM)	> 25	Active	10 (≈ 46 µM)	–
